We go through 22 molecules from ChEMBL document CHEMBL1145745 (J Med Chem, 2003).

SMILES strings stand for the structures. Bounds are passed on as bounds.

Experiment [1] relates to Nucleic Acid. Particulars: Bos taurus.
Experiment [2] concerns Mus musculus. Kind of experiment: In vivo average survival rate of mouse infected by T.b. rhodesiense was determined for a period of 60 days at dose of 20 mg/kg by i.p. administration. Type of experiment: functional. Particulars: route intraperitoneal. The essentials:
(§1)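 Mice infected with T. b. rhodesiense STIB900. Diamidines were given intraperitoneally and prodrugs orally, with an untreated infected control group. Parasitemia was monitored daily to day 14, then twice weekly to day 60. For relapsing mice, the day of death was recorded and survival time was averaged in days.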

Experiment [3] deals with Mus musculus. Kind of experiment: No. of mice that survived T.b. rhodesiense infection and are parasite free for 60 days was determined at dose of 20 mg/kg by i.p. administration; 4 animals tested. Particulars: route intraperitoneal. In kind it is functional. The essentials:
(§2)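 Mice infected with T. b. rhodesiense STIB900. Diamidines were given intraperitoneally and prodrugs orally. An untreated infected group served as control. Parasitemia was checked daily up to day 14 post-infection, then twice weekly up to day 60. A cure was counted as a mouse that survived and stayed parasite-free for 60 days.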

The test system of experiment [4] is Mus musculus. Kind of experiment: No. of mice that survived T.b. rhodesiense infection and are parasite free for 60 days was determined at dose of 5 mg/kg by p.o. administration; 4 animals tested. In kind it is functional. Particulars: route oral. The method, boiled down:
as §2

For experiment [5], the system named is Mus musculus. Kind of experiment: No. of mice that survived T.b. rhodesiense infection and are parasite free for 60 days was determined at dose of 75 mg/kg by p.o. administration; 4 animals tested. To be noted: route oral. Type of experiment: functional. The method, boiled down:
as §2

For the next experiment, the system named is Plasmodium falciparum. As to the kind of experiment: In vitro inhibitory activity against Plasmodium falciparum. In kind it is functional, organism-based.
Experiment [6] concerns Mus musculus. As to the kind of experiment: In vivo average survival rate of mouse infected by T.b. rhodesiense was determined for a period of 60 days at dose of 5 mg/kg by p.o. administration. In kind it is functional. To be noted: route oral. The essentials:
as §1

Experiment [7] deals with Mus musculus. As to the kind of experiment: In vivo average survival rate of mouse infected by T.b. rhodesiense was determined for a period of 60 days at dose of 75 mg/kg by p.o. administration. Type of experiment: functional. Particulars: route oral. The method, boiled down:
as §1

Experiment [8] deals with Trypanosoma brucei rhodesiense. Kind of experiment: In vitro inhibitory activity against T. b. rhodesiense. In kind it is functional, organism-based.
Experiment [9] concerns Nucleic Acid.
For experiment [10], the system named is Nucleic Acid. The source holds these as a separate data set.
For experiment [11], the system named is Mus musculus. Kind of experiment: No. of mice that survived T.b. rhodesiense infection and are parasite free for 60 days was determined at dose of 100 mg/kg by p.o. administration; 4 animals tested. To be noted: route oral. In kind it is functional. The essentials:
as §2

Experiment [12] relates to Mus musculus. As to the kind of experiment: In vivo average survival rate of mouse infected by T.b. rhodesiense was determined for a period of 60 days at dose of 100 mg/kg by p.o. administration. Type of experiment: functional. To be noted: route oral. The essentials: as §1
Experiment [13] relates to Mus musculus. Kind of experiment: In vivo average survival rate of mouse infected by T.b. rhodesiense was determined for a period of 60 days at dose of 50 mg/kg by p.o. administration. Particulars: route oral. In kind it is functional. The essentials:
as §1

Experiment [14] relates to Mus musculus. Kind of experiment: No. of mice that survived T.b. rhodesiense infection and are parasite free for 60 days was determined at dose of 50 mg/kg by p.o. administration; 4 animals tested. In kind it is functional. Particulars: route oral. The essentials:
as §2

The subject of experiment [15] is Mus musculus. As to the kind of experiment: In vivo antitrypanosomal activity against T.b. rhodesiense mouse and no. of that survive and are parasite free for 60 days was determined at dose of 5 mg/kg by p.o. administration; 4 animals tested. Type of experiment: functional. To be noted: route oral. The essentials: as §2
For experiment [16], the system named is Mus musculus. Kind of experiment: No. of mice that survived T.b. rhodesiense infection and are parasite free for 60 days was determined at dose 5 mg/kg of by p.o. administration; 4 animals tested. In kind it is functional. To be noted: route oral. The essentials: as §2
For experiment [17], the system named is Mus musculus. As to the kind of experiment: No. of mice that survived T.b. rhodesiense infection and are parasite free for 60 days was determined at dose of 50 mg/kg by p.o. administration; 5 animals tested. In kind it is functional. To be noted: route oral. The method, boiled down: as §2

On to `N=C(N)c1ccc(OCCCCCOc2ccc(C(=N)N)cc2)cc1` [PENTAMIDINE], for which the ΔTm in the experiment with Nucleic Acid [1] stood at 2. Also, in the experiment with Mus musculus [2], the Survival worked out at 40.8 days. For the same molecule, the Cures in the experiment with Mus musculus [3] stood at 0.

A word on the IC50: it is the concentration that gives 50% inhibition. In the case of `CONC(=N)c1ccc(-c2ccc(-c3ccc(C(=N)NOC)nc3)o2)cc1`, the Cures in the experiment on Mus musculus [4] stood at 1; in the experiment on Mus musculus [5] it was 4. Also, the values for the IC50 (in the experiment on Plasmodium falciparum; in experiment [8]) were 8.5 µM and 6.5 µM, respectively. Further, the Survival stood at 34.25 days in the experiment on Mus musculus [6] and 60 days with Mus musculus [7].

For the molecule `N=C(N)c1ccc(-c2ccc(-c3ccc(C(=N)N)nc3)o2)cn1`, the ΔTm with Nucleic Acid [9] was found to be 18.5; with Nucleic Acid [1] it was 8.2. Moreover, the IC50 in the experiment on Plasmodium falciparum worked out at 0.0039 µM; in [8], 0.007 µM. In the experiment on Mus musculus [2], this molecule yielded a Survival of 59 days. In the experiment with Mus musculus [3], this molecule came in with a Cures of 3.

`CONC(=N)c1ccc(-c2ccc(-c3ccc(C(=N)NOC)cn3)s2)cc1`: in the experiment on Nucleic Acid [10], the ΔTm turned out to be 0. The results for the IC50 (with Plasmodium falciparum; in experiment [8]) were 4.9 µM and 9.4 µM, respectively.

`CONC(=N)c1ccc(-c2ccc(-c3ccc(C(=N)NOC)nc3)o2)cn1` yielded a Cures with Mus musculus [11] of 0. The ΔTm in the experiment with Nucleic Acid [10] was -0.5. Further, the IC50 with Plasmodium falciparum turned out to be 1.31 µM; in experiment [8], 1.91 µM. Moreover, the Survival with Mus musculus [12] is 21.75 days.

On to `N=C(N)c1ccc(-c2ccc(-c3ccc(C(=N)N)cn3)o2)nc1`, for which the ΔTm in the experiment with Nucleic Acid [10] came out at 15.5; in the experiment on Nucleic Acid [1], 5.4. The IC50 in the experiment with Plasmodium falciparum was found to be 0.083 µM; in [8] it was 0.021 µM. In the experiment on Mus musculus [2], this molecule gave a Survival of 60 days. The molecule also registered a Cures in the experiment on Mus musculus [3] of 4.

Regarding `N=C(NO)c1ccc(-c2ccc(-c3ccc(/C(N)=N/O)nc3)o2)cn1`, the IC50 is over 10.5 µM in the experiment with Plasmodium falciparum and over 21 µM in experiment [8]. The same molecule gave a Survival in the experiment on Mus musculus [13] of 30 days. For the same molecule, the Cures in the experiment on Mus musculus [14] came to 1.

Turning to `CCONC(=N)c1ccc(-c2ccc(-c3ccc(C(=N)NOCC)cn3)o2)cc1`, in the experiment on Mus musculus [11], the Cures came out at 4. The IC50 in the experiment with Plasmodium falciparum was 7.3 µM; in experiment [8], 8.4 µM. In addition, the Survival in the experiment with Mus musculus [12] is 60 days.

For `N=C(N)c1ccc(-c2ccc(-c3ccc(C(=N)N)nc3)o2)cc1`, the ΔTm in the experiment with Nucleic Acid [10] was 22.6; in the experiment with Nucleic Acid [1] it was 3.1. The half-maximal inhibitory concentration (IC50) in the experiment on Plasmodium falciparum amounted to 0.0183 µM; in [8] it was 0.0031 µM. In the experiment on Mus musculus [2], the Survival was found to be 56.5 days. Also, in the experiment with Mus musculus [3], the Cures was 2.

Consider `N/C(=N\O)c1ccc(-c2ccc(-c3ccc(/C(N)=N\O)cn3)o2)nc1`, for which the ΔTm in the experiment with Nucleic Acid [10] amounted to 0.9. The molecule also showed a Cures with Mus musculus [5] of 0. Moreover, the values for the IC50 (in the experiment on Plasmodium falciparum; in experiment [8]) were over 10.2 µM and 55.8 µM, respectively. Besides, the Survival in the experiment with Mus musculus [7] came to 18 days.

`N=C(NO)c1ccc(-c2ccc(-c3ccc(/C(N)=N/O)nc3)o2)cc1`: in the experiment with Mus musculus [5], the Cures stood at 3. Besides, the IC50 in the experiment on Plasmodium falciparum is over 11.7 µM. The Survival in the experiment with Mus musculus [7] came to 52.75 days.

Regarding `N=C(NO)c1ccc(-c2ccc(-c3ccc(/C(N)=N\O)cc3)s2)nc1`, the IC50 with Plasmodium falciparum was over 10.4 µM.

Turning to `CO/N=C(\N)c1ccc(-c2ccc(-c3ccc(/C(N)=N/OC)cn3)o2)nc1`, the IC50 came out at 1.77 µM in the experiment on Plasmodium falciparum and 11.1 µM in [8]. Besides, the Survival turned out to be 40 days in the experiment with Mus musculus [6] and 60 days with Mus musculus [13]. For the same molecule, the Cures was determined as 1 with Mus musculus [15] and 4 with Mus musculus [14].

Regarding `N=C(NO)c1ccc(-c2ccc(-c3ccc(/C(N)=N/O)cn3)o2)cc1`, in the experiment on Mus musculus [11], the Cures is 0. In addition, the IC50 in the experiment with Plasmodium falciparum is 4.3 µM; in experiment [8], 120 µM. The same molecule came in with a Survival in the experiment with Mus musculus [12] of 54 days.

As for `N=C(N)c1ccc(-c2ccc(-c3ccc(C(=N)N)cc3)o2)cc1` [FURAMIDINE], the ΔTm in the experiment on Nucleic Acid [1] amounted to 8.9. The molecule also displayed a Survival in the experiment on Mus musculus [2] of 52.5 days. For the same molecule, the Cures in the experiment with Mus musculus [3] is 0.

For the molecule `CO/N=C(\N)c1ccc(-c2ccc(-c3ccc(/C(N)=N/OC)cn3)o2)cc1`, the ΔTm with Nucleic Acid [10] is 0.9. Moreover, the concentration for half-maximal inhibition (IC50) in the experiment with Plasmodium falciparum came to 4.9 µM; in experiment [8], 37.1 µM. For the same molecule, the Survival in the experiment with Mus musculus [6] was found to be 60 days. In the experiment on Mus musculus [16], this molecule displayed a Cures of 4.

In turn, `CONC(=N)c1ccc(-c2ccc(-c3ccc(C(=N)NOC)cc3)o2)cc1` [PAFURAMIDINE] yielded a Survival in the experiment with Mus musculus [13] of 60 days. For the same molecule, in the experiment on Mus musculus [17], the Cures is given as 2.

Regarding `N=C(NO)c1ccc(-c2ccc(-c3ccc(/C(N)=N\O)cc3)o2)cc1`, the Cures in the experiment with Mus musculus [11] is 0. This molecule also had a Survival in the experiment with Mus musculus [12] of 50 days.

With `N=C(N)c1ccc(-c2ccc(-c3ccc(C(=N)N)cn3)o2)cc1`, in the experiment on Nucleic Acid [1], the ΔTm turned out to be 6.6. Besides, the Survival in the experiment with Mus musculus [2] amounted to 60 days. The molecule further gave an IC50 in experiment [8] of 0.007 µM. This molecule also came in with a Cures in the experiment with Mus musculus [3] of 4.

Consider `N=C(NO)c1cccc(-c2ccc(-c3ccc(/C(N)=N\O)cn3)o2)c1`, for which the IC50 amounted to 41.5 µM in the experiment with Plasmodium falciparum and 13.3 µM in experiment [8].

With `N=C(N)c1ccc(-c2ccc(-c3cccc(C(=N)N)c3)o2)nc1`, the values for the ΔTm in the experiment on Nucleic Acid [10] and with Nucleic Acid [1] were 7.3 and 3.3, respectively. Moreover, the IC50 in the experiment on Plasmodium falciparum came out at 0.0088 µM; in experiment [8], 0.0407 µM. The Survival in the experiment with Mus musculus [2] turned out to be 26.25 days. The Cures with Mus musculus [3] was found to be 0.

`N=C(N)c1ccc(Cc2ccc(-c3ccc(C(=N)N)nc3)o2)cc1`: the values for the ΔTm in the experiment with Nucleic Acid [10] and in the experiment with Nucleic Acid [1] were 3.6 and 1.3, respectively. Besides, the values for the IC50 (with Plasmodium falciparum; in experiment [8]) were 0.148 µM and 0.147 µM, respectively.
